Experimental data published in ChEMBL document CHEMBL1148506, “Structure-activity relationships of new 1H-imidazo[4,5-c]quinolin-4-amine derivatives as allosteric enhancers of the A3 adenosine receptor” (J Med Chem, 2006).

How the values were obtained:
[1] = target: T1, Adenosine receptor A3 (Homo sapiens) (UniProt P0DMS8); experiment: Increase of efficacy at human adenosine A3 receptor in CHO cells at 10 uM relative to 2-Cl-IB-MECA
T1 sequence (whole entry): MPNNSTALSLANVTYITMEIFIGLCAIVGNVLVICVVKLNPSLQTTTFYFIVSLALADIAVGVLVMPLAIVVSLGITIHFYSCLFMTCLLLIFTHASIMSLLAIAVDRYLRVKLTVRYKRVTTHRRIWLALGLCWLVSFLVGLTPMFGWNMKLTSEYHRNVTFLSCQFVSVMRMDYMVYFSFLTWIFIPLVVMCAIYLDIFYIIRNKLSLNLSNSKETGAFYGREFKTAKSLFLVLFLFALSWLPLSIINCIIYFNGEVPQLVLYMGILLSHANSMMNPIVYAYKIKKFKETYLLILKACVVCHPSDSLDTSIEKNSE

[2] = target: T1, Adenosine receptor A3 (Homo sapiens); experiment: Displacement of [125I]I-AB-MECA from human adenosine A3 receptor in CHO membrane at 10 uM; format: cell membranes
Procedure, shortened: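 Membranes from CHO cells stably expressing human A3AR (20 μg protein) incubated with 0.5 nM [125I]I-AB-MECA and 10 μM test ligand, 60 min at 25°C, in 50 mM Tris·HCl pH 8.0, 10 mM MgCl2, 1 mM EDTA. Nonspecific binding defined with 10 μM NECA; filtration, gamma counting. Mean of 2-4 experiments in duplicate.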

[3] = target: T2, Adenosine receptor A2a (Homo sapiens, UniProt P29274); experiment: Displacement of [3H]CGS21680 from human adenosine A2A receptor in HEK293 cells at 10 uM
[4] = target: T1, Adenosine receptor A3 (Homo sapiens); experiment: Decrease in dissociation of [125I]I-AB-MECA from human adenosine A3 receptor in CHO membrane at 10 uM relative to control after 30 min; format: cell membranes; set-up: scale not given: the % may be the effect or the level left
Procedure, shortened: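 Membranes (20 μg) preloaded with 0.5 nM [125I]I-AB-MECA, 60 min at 25°C, in 50 mM Tris-HCl pH 8.0 with 10 mM MgCl2 and 1 mM EDTA. Dissociation started with 3 μM Cl-IB-MECA, with or without 10 μM modulator. Binding read by rapid filtration at 30 min; reported as % decrease in dissociation versus control (100%).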

[5] = target: T3, Adenosine receptor A2b (Homo sapiens) (UniProt P29275); experiment: Antagonist activity at human adenosine A2B receptor assessed as inhibition of NECA-induced cAMP accumulation in CHO membrane at 10 uM; set-up: scale not given: the % may be the effect or the level left
T3 sequence (whole entry): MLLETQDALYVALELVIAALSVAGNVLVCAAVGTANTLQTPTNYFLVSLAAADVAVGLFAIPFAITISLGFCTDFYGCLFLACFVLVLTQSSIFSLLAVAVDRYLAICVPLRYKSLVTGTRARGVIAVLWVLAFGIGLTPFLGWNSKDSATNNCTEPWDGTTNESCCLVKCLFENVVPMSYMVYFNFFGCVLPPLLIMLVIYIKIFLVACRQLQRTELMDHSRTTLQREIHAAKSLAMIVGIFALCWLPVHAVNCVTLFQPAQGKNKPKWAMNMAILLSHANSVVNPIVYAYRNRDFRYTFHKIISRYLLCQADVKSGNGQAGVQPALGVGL

[6] = target: T4, Adenosine receptor A1 (Homo sapiens) (UniProt P30542); experiment: Displacement of [3H]R-PIA from human adenosine A1 receptor in CHO membrane at 10 uM; format: cell membranes
T4 sequence (whole entry): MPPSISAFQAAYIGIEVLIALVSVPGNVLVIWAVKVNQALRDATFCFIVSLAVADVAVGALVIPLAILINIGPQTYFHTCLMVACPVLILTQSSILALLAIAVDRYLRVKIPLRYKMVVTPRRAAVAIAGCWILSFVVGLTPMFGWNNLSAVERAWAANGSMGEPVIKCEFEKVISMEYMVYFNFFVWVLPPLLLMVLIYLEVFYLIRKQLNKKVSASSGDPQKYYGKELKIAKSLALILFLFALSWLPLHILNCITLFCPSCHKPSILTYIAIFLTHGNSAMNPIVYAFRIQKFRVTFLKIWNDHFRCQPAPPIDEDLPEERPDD

[7] = target: T5, Adenosine receptor A1 (Homo sapiens, UniProt P30542); experiment: Displacement of [3H]R-PIA from human adenosine A1 receptor in CHO membrane; format: cell membranes
T5 sequence (P30542 whole entry): T4 sequence (whole entry)
Procedure, shortened: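 Membranes (40 μg/tube) from CHO cells stably expressing human A1AR, incubated with 2 nM [3H]R-PIA at 25 °C for 60 min in 50 mM Tris·HCl pH 7.4, 10 mM MgCl2. Membranes stored with 3 U/mL adenosine deaminase. Nonspecific binding defined with 10 μM N6-cyclopentyladenosine. Reaction ended by GF/B filtration.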

[8] = target: T2, Adenosine receptor A2a; experiment: Displacement of [3H]CGS21680 from human adenosine A2A receptor in HEK293 cells

T2 sequence (P29274 whole entry): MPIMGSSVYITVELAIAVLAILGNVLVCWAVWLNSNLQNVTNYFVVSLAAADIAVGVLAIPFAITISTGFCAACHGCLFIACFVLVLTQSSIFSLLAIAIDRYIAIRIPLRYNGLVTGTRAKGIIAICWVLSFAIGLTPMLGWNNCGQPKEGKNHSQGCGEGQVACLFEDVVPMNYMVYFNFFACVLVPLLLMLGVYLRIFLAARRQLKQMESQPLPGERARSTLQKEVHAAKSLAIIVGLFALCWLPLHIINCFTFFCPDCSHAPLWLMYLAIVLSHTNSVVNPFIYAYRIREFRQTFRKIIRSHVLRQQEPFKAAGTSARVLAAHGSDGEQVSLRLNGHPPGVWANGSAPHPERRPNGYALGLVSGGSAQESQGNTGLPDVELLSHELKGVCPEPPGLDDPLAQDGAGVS

| SMILES | Activity [1] | Activity [2] | Activity [3] | Activity [4] | Activity [5] | Activity [6] | Ki [7] | Ki [8] |
| --- | --- | --- | --- | --- | --- | --- | --- | --- |
| OCc1cccc(Nc2[nH]c3ccccc3c3nc(C4CCCC4)nc2-3)c1 | 118% | 56% | 49% | 129% | -4.1% | 51% | – | – |
| Clc1ccc(Nc2nc3ccccc3c3[nH]c(C4CCCCCC4)nc23)cc1Cl | 115% | 68% | -2% | 130% | -7.3% | -4% | – | – |
| Clc1ccc(Nc2[nH]c3ccccc3c3nc(-c4ccco4)nc2-3)cc1Cl | 95% | 78% | 70% | 98% | 9% | -4% | – | – |
| CCCCCc1nc2c(Nc3ccc(Cl)c(Cl)c3)[nH]c3ccccc3c-2n1 | 102% | 84% | -1% | 116% | -9.3% | 43.9% | – | – |
| Clc1ccc(Nc2nc3ccccc3c3nc(C4CCCCC4)[nH]c23)cc1Cl | 145% | 45% | -1% | 173% | -5.6% | -2% | – | – |
| Clc1ccc(Nc2nc3ccccc3c3[nH]c(C4CCCC4)nc23)cc1 | 136% | 82% | 17% | 159% | -10.2% | 22% | > 10 µM | > 10 µM |
| COc1ccc(Nc2nc3ccccc3c3nc(C4CCCC4)[nH]c23)cc1 | 132% | 92% | 16% | 166% | 7.3% | – | – | > 10 µM |
| c1ccc2c3nc(C4CCCC4)nc-3c(Nc3ccc4cc[nH]c4c3)[nH]c2c1 | 125% | 89% | 74% | 126% | 10.1% | 70% | – | – |
| c1ccc2c3nc(C4CCCC4)nc-3c(Nc3ccc4c[nH]nc4c3)[nH]c2c1 | 96% | 67% | 68% | 109% | 5% | 56% | – | – |
| c1ccc(CCNc2[nH]c3ccccc3c3nc(C4CCCC4)nc2-3)cc1 | 137% | 84% | 91% | 154% | -11.6% | 52% | – | – |
| c1ccc(CNc2[nH]c3ccccc3c3nc(C4CCCC4)nc2-3)cc1 | 147% | 86% | 77% | 145% | -3.4% | 28% | – | – |
| c1ccc2c3nc(C4CCCC4)nc-3c(Nc3ccc4c(c3)CCC4)[nH]c2c1 | 111% | 69% | 8% | 108% | -10.7% | 21% | – | – |
| COc1ccc(CNc2[nH]c3ccccc3c3nc(C4CCCC4)nc2-3)cc1 | 109% | 80% | 60% | 101% | 0.3% | 59% | – | – |
| Clc1ccc(Nc2nc3ccccc3c3[nH]c(C4CCC4)nc23)cc1Cl | 126% | 52% | 0.4% | – | -5.5% | -5% | – | – |
| Clc1ccc(Nc2[nH]c3ccccc3c3ncnc2-3)cc1Cl | 92% | 39% | -0.8% | 91% | 10.2% | 1.8% | – | – |
| Cc1ccc(Nc2nc3ccccc3c3[nH]c(C4CCCC4)nc23)cc1 | 128% | 87% | – | 153% | -4.1% | – | – | – |
| Clc1ccc(Nc2nc3ccccc3c3[nH]c(C4CCCC4)nc23)cc1Cl | 141% | 67% | 0% | 144% | -6.7% | 15% | > 10 µM | > 10 µM |
| c1ccc(Nc2nc3ccccc3c3[nH]c(C4CCCC4)nc23)cc1 | 138% | 90% | – | 174% | -6.8% | – | – | – |
